Data as given in paper PMC8301548 (Clinical and Translational Science, 2021).
Values after ≈ are worked out from the molar mass of the structure shown. Where two headings read alike, the source gives them in different places.

What was measured:
[1] = assay type: in vivo; settings: human, serum, po, 300 mg, 300 mg single oral dose of allopurinol; for AUC(0-t) / Cmax / Vd/F: mean ± SE; for Tmax: median (range); for Vd/F: V/F (apparent volume of distribution)
[2] = Population PK model of oxypurinol; assay type: in vivo, human; settings: for Kfm (formation rate constant): final PK model
[3] = system: serum uric acid (SUA); assay type: in vivo, human
[4] = system: BCRP; settings: cited from earlier work
[5] = Tolerability in the clinical study; assay type: in vivo, human; settings: 19 healthy volunteers who completed the study; 300 mg oral allopurinol
Method in brief: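 Healthy adults aged 18–50 were screened by medical-history questionnaire. Exclusions were HLA‑B*58:01 carriers, interacting medications, liver enzymes or creatinine >1.5× normal range, and abnormal platelet or white-cell counts. […] In one protocol they continued 300 mg once daily, with a final dose on day 6. In the other they received a single dose only.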

[6] = system: serum uric acid (SUA); settings: cited from earlier work

Q: For `O=c1[nH]c(=O)c2c[nH]nc2[nH]1` [Oxypurinol, oxypurinol], which AUC(0-t) ([1]; AUC0–24, genotype (0) CC) is on record?
A: 93900 ± 8070 ng·h/mL

Q: What about the AUC(0-t) ([1]; AUC0–24, genotype (1) CA) of the same compound?
A: 93400 ± 9990 ng·h/mL

Q: And the AUC(0-t) ([1]; AUC0–24, genotype (2) AA)?
A: 105000 ± 20600 ng·h/mL

Q: And the Cmax ([1]; genotype (0) CC, n=9)?
A: 5930 ± 409 ng/mL

Q: What about the Cmax ([1]; genotype (1) CA, n=7) of the same compound?
A: 6440 ± 592 ng/mL

Q: What about the Cmax ([1]; genotype (2) AA, n=3) of the same compound?
A: 6380 ± 1350 ng/mL

Q: And the Tmax ([1]; genotype (0) CC)?
A: 4 h

Q: What about the Tmax ([1]; genotype (1) CA) of the same compound?
A: 4 h

Q: What about the Tmax ([1]; genotype (2) AA) of the same compound?
A: 6 h

Q: What about the Vd/F ([1]; genotype (0) CC) of the same compound?
A: 49.9 ± 4.53 L

Q: And the Vd/F ([1]; genotype (1) CA)?
A: 61.9 ± 9.58 L

Q: What about the Vd/F ([1]; genotype (2) AA) of the same compound?
A: 56.6 ± 11.6 L

Q: And the “θgender(female), covariate effect on V/Fm” value ([2]; V/Fm=θV/Fm×(1+θgender), estimate (%RSE) [95% CI])?
A: θgender(female) = −0.248 (35.7) [−0.395, −0.067]

Q: What about the “Kfm (formation rate constant)” value ([2]; BSV in parentheses in the text) of the same compound?
A: 0.771 h⁻¹

Q: And the “Kfm (formation rate constant)” value ([2]; estimate (%RSE) [95% CI])?
A: 0.771 (17.8) [0.535, 1.06] 1/h

Q: What about the “lower V/Fm in women compared with men” value ([2]; final PK/PD model, gender covariate) of the same compound?
A: 24.8%

Q: And the Vd/F ([2]; male, human, plasma, oral, 300 mg)?
A: 57 L

Q: And the EC50 ([3]; Homo sapiens, read-out: C50 (concentration needed to achieve 50% effect))?
A: 2.59 µg/mL (≈ 17 µM)

Q: What about the “Emax (maximum effect)” value ([3]; final PK/PD model, effect on SUA, RSE not given) of the same compound?
A: 1

Q: And the BCRP substrate [4]?
A: substrates of BCRP

Q: Which Cmax ([1]; genotype (0) CC, n=9) does the source give for `Oc1ncnc2[nH]ncc12` [Allopurinol, allopurinol] here?
A: 1370 ± 130 ng/mL

Q: And the Cmax ([1]; genotype (1) CA, n=7)?
A: 1930 ± 617 ng/mL

Q: And the Cmax ([1]; genotype (2) AA, n=3)?
A: 1550 ± 453 ng/mL

Q: What about the Tmax ([1]; genotype (0) CC) of the same compound?
A: 1.5 h

Q: And the Tmax ([1]; genotype (1) CA)?
A: 1 h

Q: What about the Tmax ([1]; genotype (2) AA) of the same compound?
A: 2 h

Q: What about the Vd/F ([1]; genotype (0) CC) of the same compound?
A: 149 ± 17 L

Q: What about the Vd/F ([1]; genotype (1) CA) of the same compound?
A: 160 ± 22.3 L

Q: What about the Vd/F ([1]; genotype (2) AA) of the same compound?
A: 148 ± 40.9 L

Q: What about the tolerability [5] of the same compound?
A: well‐tolerated

Q: And the “patients reaching an acceptable treatment end point” value [6]?
A: 21%

Q: And the BCRP substrate [4]?
A: substrates of BCRP
